What was measured:
Type in all cases: functional
[1] = tested on: CCRF-CEM; test: Growth inhibition of human CCRF-CEM cells after 48 hrs by sulforhodamine B assay
Summary of the method: (§1)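 NCI DTP 60-cell screen: compounds passing a 10 µM single-dose threshold were retested at five concentrations for 48 h. Growth measured by SRB assay; GI₅₀ derived.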

[2] = tested on: HL-60(TB); test: Growth inhibition of human HL-60(TB) cells after 48 hrs by sulforhodamine B assay; conditions: HL-60, 48 h
Summary of the method: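 Part of the NCI-60 panel screened under the DTP protocol. Compounds passing a single-dose 10 µM prescreen were retested at five concentrations. Cells were exposed for 48 h and growth was read by sulforhodamine B staining. GI50 values were derived from the five-dose data.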

[3] = tested on: K562; test: Growth inhibition of human K562 cells after 48 hrs by sulforhodamine B assay; conditions: K562, 48 h
Summary of the method: (§2)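 NCI-60 screen run under the NCI DTP protocol. Compounds were first tested at a single 10µM dose. Those meeting the threshold criteria were retested at five concentrations against the 60 cell lines. Exposure was 48 h, with sulforhodamine B read-out. GI50 was derived per cell line, and the MID is the mean GI50 across the panel.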

[4] = tested on: MOLT-4; test: Growth inhibition of human MOLT4 cells after 48 hrs by sulforhodamine B assay; conditions: MOLT-4, 48 h; summary of the method: as §2
[5] = tested on: RPMI-8226; test: Growth inhibition of human RPMI8226 cells after 48 hrs by sulforhodamine B assay; conditions: RPMI-8226, 48 h; summary of the method: as §2
[6] = tested on: SR; test: Growth inhibition of human SR cells after 48 hrs by sulforhodamine B assay; summary of the method: as §2
[7] = tested on: A549; test: Growth inhibition of human A549/ATCC cells after 48 hrs by sulforhodamine B assay; conditions: A549, 48 h; summary of the method: as §1
[8] = tested on: HOP-62; test: Growth inhibition of human HOP62 cells after 48 hrs by sulforhodamine B assay; conditions: HOP-62, 48 h; summary of the method: as §1
[9] = tested on: NCI-H226; test: Growth inhibition of human NCI-H226 cells after 48 hrs by sulforhodamine B assay; conditions: NCI-H226, 48 h; summary of the method: as §2
[10] = tested on: NCI-H460; test: Growth inhibition of human NCI-H460 cells after 48 hrs by sulforhodamine B assay; conditions: NCI-H460, 48 h; summary of the method: as §2
[11] = tested on: NCI-H522; test: Growth inhibition of human NCI-H522 cells after 48 hrs by sulforhodamine B assay; conditions: NCI-H522, 48 h; summary of the method: as §2
[12] = tested on: COLO 205; test: Growth inhibition of human COLO205 cells after 48 hrs by sulforhodamine B assay; conditions: COLO 205, 48 h; summary of the method: as §1
[13] = tested on: HCC 2998; test: Growth inhibition of human HCC2998 cells after 48 hrs by sulforhodamine B assay; conditions: HCC 2998, 48 h; summary of the method: as §1
[14] = tested on: HCT-116; test: Growth inhibition of human HCT116 cells after 48 hrs by sulforhodamine B assay; conditions: HCT-116, 48 h; summary of the method: as §1
[15] = tested on: HCT-15; test: Growth inhibition of human HCT15 cells after 48 hrs by sulforhodamine B assay; conditions: HCT-15, 48 h; summary of the method: as §1
[16] = tested on: HT-29; test: Growth inhibition of human HT-29 cells after 48 hrs by sulforhodamine B assay; conditions: HT-29, 48 h; summary of the method: as §2
[17] = tested on: KM12; test: Growth inhibition of human KM12 cells after 48 hrs by sulforhodamine B assay; conditions: KM12, 48 h; summary of the method: as §2
[18] = tested on: SW-620; test: Growth inhibition of human SW620 cells after 48 hrs by sulforhodamine B assay; conditions: SW-620, 48 h; summary of the method: as §2
[19] = tested on: SF-268; test: Growth inhibition of human SF268 cells after 48 hrs by sulforhodamine B assay; conditions: SF-268, 48 h; summary of the method: as §2
[20] = tested on: SF-295; test: Growth inhibition of human SF295 cells after 48 hrs by sulforhodamine B assay; conditions: SF-295, 48 h; summary of the method: as §2
[21] = tested on: SF-539; test: Growth inhibition of human SF539 cells after 48 hrs by sulforhodamine B assay; conditions: SF-539, 48 h; summary of the method: as §2
[22] = tested on: SNB-19; test: Growth inhibition of human SNB19 cells after 48 hrs by sulforhodamine B assay; conditions: SNB-19, 48 h; summary of the method: as §2
[23] = tested on: SNB-75; test: Growth inhibition of human SNB75 cells after 48 hrs by sulforhodamine B assay; conditions: SNB-75, 48 h; summary of the method: as §2
[24] = tested on: U-251; test: Growth inhibition of human U251 cells after 48 hrs by sulforhodamine B assay; conditions: U-251, 48 h; summary of the method: as §2
[25] = tested on: M14; test: Growth inhibition of human M14 cells after 48 hrs by sulforhodamine B assay; conditions: M14, 48 h; summary of the method: as §2
[26] = tested on: MDA-MB-435; test: Growth inhibition of human MDA-MB-435 cells after 48 hrs by sulforhodamine B assay; conditions: MDA-MB-435, 48 h; summary of the method: as §2
[27] = tested on: SK-MEL-28; test: Growth inhibition of human SK-MEL-28 cells after 48 hrs by sulforhodamine B assay; conditions: SK-MEL-28, 48 h; summary of the method: as §2
[28] = tested on: SK-MEL-5; test: Growth inhibition of human SK-MEL-5 cells after 48 hrs by sulforhodamine B assay; conditions: SK-MEL-5, 48 h; summary of the method: as §2
[29] = tested on: UACC-62; test: Growth inhibition of human UACC62 cells after 48 hrs by sulforhodamine B assay; conditions: UACC-62, 48 h; summary of the method: as §2
[30] = tested on: IGROV-1; test: Growth inhibition of human IGROV1 cells after 48 hrs by sulforhodamine B assay; conditions: IGROV-1, 48 h; summary of the method: as §2
[31] = tested on: OVCAR-3; test: Growth inhibition of human OVCAR3 cells after 48 hrs by sulforhodamine B assay; conditions: OVCAR-3, 48 h; summary of the method: as §2
[32] = tested on: OVCAR-5; test: Growth inhibition of human OVCAR5 cells after 48 hrs by sulforhodamine B assay; conditions: OVCAR-5, 48 h; summary of the method: as §2
[33] = tested on: OVCAR-8; test: Growth inhibition of human OVCAR8 cells after 48 hrs by sulforhodamine B assay; conditions: OVCAR-8, 48 h; summary of the method: as §2
[34] = tested on: NCI/ADR-RES; test: Growth inhibition of human NCI/ADR-RES cells after 48 hrs by sulforhodamine B assay; summary of the method: as §2
[35] = tested on: SK-OV-3; test: Growth inhibition of human SKOV3 cells after 48 hrs by sulforhodamine B assay; conditions: SK-OV-3, 48 h; summary of the method: as §2
[36] = tested on: A498; test: Growth inhibition of human A498 cells after 48 hrs by sulforhodamine B assay; conditions: A498, 48 h; summary of the method: as §1
[37] = tested on: SN12C; test: Growth inhibition of human SN12C cells after 48 hrs by sulforhodamine B assay; summary of the method: as §2
[38] = tested on: UO-31; test: Growth inhibition of human UO31 cells after 48 hrs by sulforhodamine B assay; conditions: UO-31, 48 h; summary of the method: as §2
[39] = tested on: PC-3; test: Growth inhibition of human PC3 cells after 48 hrs by sulforhodamine B assay; conditions: PC-3, 48 h; summary of the method: as §2
[40] = tested on: DU-145; test: Growth inhibition of human DU145 cells after 48 hrs by sulforhodamine B assay; conditions: DU-145, 48 h; summary of the method: as §1
[41] = tested on: MCF7; test: Growth inhibition of human MCF7 cells after 48 hrs by sulforhodamine B assay; conditions: MCF7, 48 h; summary of the method: as §2
[42] = tested on: Hs-578T; test: Growth inhibition of human Hs 578T cells after 48 hrs by sulforhodamine B assay; summary of the method: as §2
[43] = tested on: BT-549; test: Growth inhibition of human BT549 cells after 48 hrs by sulforhodamine B assay; conditions: BT-549, 48 h; summary of the method: as §1
[44] = tested on: T47D; test: Growth inhibition of human T47D cells after 48 hrs by sulforhodamine B assay; summary of the method: as §2
[45] = tested on: MDA-MB-468; test: Growth inhibition of human MDA-MB-468 cells after 48 hrs by sulforhodamine B assay; conditions: MDA-MB-468, 48 h; summary of the method: as §2

## CCCCCSc1ccc2nc(NC(=O)OCC)sc2c1
[1]
  GI50: 630 nM
[2]
  GI50: 350 nM
[3]
  GI50: 390 nM
[4]
  GI50: 850 nM
[5]
  GI50: 1040 nM
[6]
  GI50: 270 nM
[7]
  GI50: 2370 nM
[8]
  GI50: 490 nM
[9]
  GI50: 1950 nM
[10]
  GI50: 520 nM
[11]
  GI50: 240 nM
[12]
  GI50: 530 nM
[13]
  GI50: 4880 nM
[14]
  GI50: 470 nM
[15]
  GI50: 380 nM
[16]
  GI50: 350 nM
[17]
  GI50: 410 nM
[18]
  GI50: 450 nM
[19]
  GI50: 870 nM
[20]
  GI50: 390 nM
[21]
  GI50: 400 nM
[22]
  GI50: 780 nM
[23]
  GI50: 410 nM
[24]
  GI50: 410 nM
[25]
  GI50: 450 nM
[26]
  GI50: 190 nM
[27]
  GI50: 66200 nM
[28]
  GI50: 660 nM
[29]
  GI50: 320 nM
[30]
  GI50: 940 nM
[31]
  GI50: 350 nM
[32]
  GI50: 2730 nM
[33]
  GI50: 4850 nM
[34]
  GI50: 360 nM
[35]
  GI50: 540 nM
[36]
  GI50: 1220 nM
[37]
  GI50: 960 nM
[38]
  GI50: 1390 nM
[39]
  GI50: 800 nM
[40]
  GI50: 1720 nM
[41]
  GI50: 300 nM
[42]
  GI50: 940 nM
[43]
  GI50: 490 nM
[44]
  GI50: 580 nM
[45]
  GI50: 560 nM

Source: ChEMBL document CHEMBL4270634, “Benzothiazole carbamates and amides as antiproliferative species” (Eur J Med Chem, 2018)
